Assay outcomes as filed in PubChem.
MBD2 inh: MBD2-methylated oligo binding inhibition. Q9UBB5. TR-FRET, MBD2 binding to methylated oligonucleotide. inhibition, % at 4.4 µM. 0.31% of 370,000 active. AID 686964; in the data active = inhibition above about 13%
PRMT1 inh: inhibitors of human PRMT1 | Q99873 | recombinant PRMT1, activity-based probe fluorescence polarization | inhibition, % at 2.79 µM | 1.3% of 370,000 active;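 active = inhibition above about 21% made by adding two undisclosed values, limit read from the data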
TDP2 absorb: TDP2 (human) inhibition, absorbance primary screen; 0.34% of 370,000 active; O95551; inhibition, % at 12.8 µM; recombinant TDP2, T5PNP hydrolysis, p-nitrophenol absorbance 415 nm;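 active = inhibition above the mean of all tested compounds plus 3 SD, set per campaign, cut at about 25% in these data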
Target sequence (O95551 whole entry, looked up): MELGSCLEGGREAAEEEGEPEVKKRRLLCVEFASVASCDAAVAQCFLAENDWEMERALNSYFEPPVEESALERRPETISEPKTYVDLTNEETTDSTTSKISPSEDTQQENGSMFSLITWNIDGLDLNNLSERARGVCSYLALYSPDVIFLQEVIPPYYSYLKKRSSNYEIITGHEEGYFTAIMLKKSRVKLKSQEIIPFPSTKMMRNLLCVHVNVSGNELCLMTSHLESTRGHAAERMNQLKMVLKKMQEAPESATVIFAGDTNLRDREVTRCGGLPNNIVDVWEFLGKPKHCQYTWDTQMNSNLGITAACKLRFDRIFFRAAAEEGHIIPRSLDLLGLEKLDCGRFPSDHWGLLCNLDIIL
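Read-out basis: percent inhibition. System: recombinant human TDP2. Buffer or medium: Mg2+-containing Tris-HCl buffer, pH 7.5. Repeats: single replicate. Timing: reaction 2 h, 37 °C. Benchmarks: high control without enzyme, low control DMSO plus TDP2. Probe or stimulus: 5 mM T5PNP. Doses: 12.8 µM only. Measured by: epi absorbance of p-nitrophenol freed from T5PNP by hydrolysis.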
SIAE inh: human SIAE inhibition, primary screen; Q9HAT2; SIAE FP-Rh probe binding, fluorescence polarization; inhibition, % at 9.66 µM; 0.69% of 370,000 active;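 active = inhibition above a cutoff: mean of compounds within the control limits plus 3 SD of those, cut at about 17% in these data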
UHRF1 binding: blocks human UHRF1 binding to methylated DNA; inhibition, % at 4.4 µM; 0.75% of 370,000 active; UHRF1 binding to methylated oligo, TR-FRET; Q96T88; in the data active = inhibition above about 21%;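 also: UHRF1 SRA domain binding a hemimethylated CpG hairpin DNA probe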
LEDGF integ inh: blocks HIV-1 LEDGF/p75-dependent DNA integration | TR-FRET IN-LEDGF/p75 DNA integration, Eu/Cy5 | inhibition, % at 3.7 µM | 0.64% of 370,000 active;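 active = inhibition above the screen-wide mean plus 3 SD, cut at about 13% in these data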;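 also: signal is the Cy5 over europium emission ratio at 671 and 618 nm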
Large screens that a line does not name were inactive. An excerpt weighted towards active compounds, which were near 3.3% of everything screened.

CC(=O)CC[C@@H]1CC[C@]2(CCCN(C(=O)c3ccc4ccccc4n3)C2)O1	none
Cc1oc2ccc(O)cc2c1C(=O)c1ccc(Cl)cc1	none
Cc1ccc(-n2c(SC/C=C/c3ccccc3)nnc2-c2cccs2)cc1	none
O=C1N=c2ccc(Br)cc2=C1c1sc(=S)n(NS(=O)(=O)c2ccccc2)c1O	none
CN(C)C1CN(Cc2cn(Cc3cccc(Cl)c3)nn2)S(=O)(=O)C1 (stereo not given)	none
CC(C)CC(=O)NCCCCc1ccccc1	UHRF1 binding 21
O=C(c1cccc(S(=O)(=O)N2CCOCC2)c1)N1CCCC1	none
CCNC(=S)Nc1ccc(C)c(Cl)c1	UHRF1 binding 25
COc1ccc2nccnc2c1[N+](=O)[O-]	UHRF1 binding 30
COc1ccc(N=C(NN)c2ccc3ccccc3n2)cc1	PRMT1 inh 27
Cc1cccc(-c2n[nH]c(=S)n2/N=C/c2ccc(C)o2)c1	PRMT1 inh 22
COC(=O)c1cn(C(=O)c2ccccc2Cl)c2ccccc12	UHRF1 binding 25
O=C(Cc1cccs1)N(c1ccc(F)cc1)C1(C(=O)NC2CCCCC2)CCCC1	UHRF1 binding 26.9
CN(CCO)c1ccc2c(c1)Oc1ccccc1CN(Cc1cn(Cc3ccc(C(F)(F)F)cc3)nn1)S2(=O)=O	none
Cc1ccc(C(=O)N2CCC(Oc3cccnc3)CC2)cc1	none
Cc1cccc(-c2cccc3c4c([nH]c23)[C@@H]2C[C@H]3[C@@H](C(=O)N2CC4)[C@H](C)ON3C)c1	none
CC(=O)c1cccc(NC(=O)CSC(=O)c2ccccc2)c1	PRMT1 inh 48.7
O=[N+]([O-])c1ccccc1C1Nc2cccc3cccc(c23)N1	PRMT1 inh 28.5
CCN(CC)c1ccc(-c2nn3c(-c4ccccc4Cl)nnc3s2)cc1	none
COc1ccc(C(=O)N2CCN(c3cccc(Cl)c3)CC2)cc1S(=O)(=O)NC1CC1	PRMT1 inh 24
CC(C)=CCC/C(C)=C/CN1C(=O)N(c2ccc(F)cc2)[C@H]2C[C@@H](c3ccccc3)[C@@H](C)[C@@H](C(=O)N3CCOCC3)C[C@H]21	none
Cc1cc(C(=O)N/N=C/c2sccc2C)no1	UHRF1 binding 23
COc1ccc(CNC(=O)C[C@H]2C[C@H](C(=O)N3CCCCC3)[C@@]3(C)c4[nH]c5ccc(Cl)cc5c4CCN3C2=O)cc1OC	UHRF1 binding 21.0
O=C(CSc1nnc(COc2ccccc2)n1-c1ccccc1)Nc1ccc2c(c1)OCO2	none
Cc1cc(SCC(=O)c2ccccc2)nc(=O)[nH]1	PRMT1 inh 25
S=c1nc(-c2csc3c2CCCC3)[nH][nH]1	PRMT1 inh 21.7
CCCN1C(=O)c2[nH]nc(-c3ccccc3)c2C1c1ccc(F)cc1 (stereo not given)	PRMT1 inh 22
COc1ccc(CNC(=O)c2ccc3ccccc3n2)cc1	none
COC(=O)C[C@@H]1CC[C@@H]2[C@@H](COc3ccc(NC(=O)Nc4ccccc4)cc3C(=O)N2C)O1	none
COc1ccc(CCNC(=O)COC(=O)CSc2ccc(C(N)=O)cc2[N+](=O)[O-])cc1OC	PRMT1 inh 22.3
Cc1c(C(C)c2ccccc2O)c2ccccc2n1C (stereo not given)	none
CC(C)CCN1C(=O)c2cccc3c(N)ccc(c23)C1=O	PRMT1 inh 158
Oc1ccc2ccccc2c1C=NN1CCN(Cc2ccc(Cl)cc2)CC1	none
CCO[C@@H]1OC(C(=O)O)=C[C@H](c2ccc(C(F)(F)F)cc2)[C@H]1CCCO	UHRF1 binding 77.0
Cc1ccc(-c2c(C(=O)Nc3ccccc3C)c(C)[nH]c(=S)c2C#N)o1	PRMT1 inh 34
COc1cccc(C#Cc2cnc3c(c2)C(=O)N([C@@H](C)CO)C[C@H](C)[C@H](CN(C)C(=O)C2CCC2)O3)c1	UHRF1 binding 21.8
COc1ccc(S(=O)(=O)N=Nc2c(O)[nH]c3ccccc23)cc1	MBD2 inh 13.4, UHRF1 binding 45.9
O=C(O)CSc1cc(NS(=O)(=O)c2ccc(Cl)cc2)c2ccccc2c1O	PRMT1 inh 44, TDP2 absorb 63
Cc1ccc(S(=O)(=O)CCSc2cccc(C(=O)Nc3ccccc3C(=O)O)c2)cc1	PRMT1 inh 77
CC(C)=CCC/C(C)=C/CNC(=O)C[C@H]1C[C@H](C(=O)N2CCCCC2)[C@@]2(C)c3[nH]c4cc(-c5ccco5)ccc4c3CCN2C1=O	PRMT1 inh 23.8
O=C1C=C[C@H]2CC[C@@H](O)[C@@H]1[C@@H]2Sc1ccccc1	none
CC(=O)Nc1ccc(S(=O)(=O)Nc2cccc(-c3nc4cc(C)ccc4o3)c2)cc1	UHRF1 binding 21
O=c1[nH]c2ccccc2cc1CN(Cc1ccco1)S(=O)(=O)c1ccc(F)cc1	UHRF1 binding 23
C=C1C(=O)[C@]23C[C@H]1CCC2[C@@]1(C)C(C[C@@H]3O)[C@](C)(C(=O)OC)CC[C@@H]1O (stereo not given in full)	none
CCOC(=O)C1Nc2ccc(C)cc2C2C=CCC12 (stereo not given)	PRMT1 inh 23
CCOC(=O)c1oc2ccccc2c1NC(=O)C(C)(C)C	UHRF1 binding 52
Cc1cc(NC(=O)CSc2ccc(-c3ccc4c(c3)OCO4)nn2)no1	none
Cc1ccc(-c2cc[n+](Cc3ccccc3)cc2)cc1	none
COc1ccc(/C=N/NC(=O)c2nn(-c3ccc(Cl)cc3)c(=O)c3c(N)scc23)cc1	PRMT1 inh 24
Cc1ccc(C)c(NC(=S)N2CCN(c3ccccn3)CC2)c1	none
N=C1/C(=C/c2ccc(Br)o2)C(=O)N=C2SC(CC(=O)N3CCCC3)=NN12	LEDGF integ inh 16
CCOC(=O)C1=C(C)c2ccccc2OC1(CC)C(=O)OCC (stereo not given)	none
C(/C=C\c1ccco1)=NN1CCN(Cc2cccc3ccccc23)CC1	none
Cc1cc2oc(=O)sc2cc1NS(=O)(=O)c1cccc2cccnc12	PRMT1 inh 54
O=C(COC(=O)C1CCN(S(=O)(=O)c2ccccc2)CC1)NC(=O)c1ccc(OC(F)F)cc1	UHRF1 binding 26
Cc1cc(C)c2c(=N)c3ccccc3n(CCCCCCCCn3c4ccccc4c(=N)c4c(C)cc(C)nc43)c2n1	MBD2 inh 28, UHRF1 binding 41
Cc1n[nH]c(C)c1S(=O)(=O)NCCc1c[nH]c2ccccc12	none
CCCCOCCCNC(=O)C[C@H]1C[C@@]2(C(=O)OC)C(=C[C@H](COCc3ccccc3)O[C@@H]2C)N(CCc2ccc(OC)c(OC)c2)C1=O	none
Cn1c(SCC(=O)NCc2ccc(F)cc2)nc2ccccc21	none
